High-throughput results as filed in PubChem BioAssay.
Rows were chosen to be rich in hits. Some 2.1% of all compounds tested hit in one or more screens of this group.
PKD1 inh: PKD1 (human) kinase inhibition. 200,000 tested, 0.056% active. inhibition, % (test concentration not listed). PKD1 kinase fluorescence polarization assay; in the data active = inhibition above about 50%
INS promoter inh: TRM-6 insulin promoter activity inhibition. TRM-6 cells, insulin promoter-eGFP reporter, imaging; reporter expression induced with tamoxifen. 130,000 tested, 0.9% active. AID 1273. inhibition, % at 2 µM;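 active = inhibition above the mean plus 3 SD, with well images judged a real hit on visual review, cut at about 60% in these data, passing the limit was not always enough; inconclusive = inhibition over the cutoff but images rejected on review; inactive = inhibition not above the cutoff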
Autophagy mod: modulators of autophagy; AID 463193; MEF GFP-LC3 puncta imaging; test concentration mostly 10 µM; 190,000 tested, 0.98% active; calls only at 10 µM (by protocol);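 active = percentage of spot-positive cells more than 3 SD above its plate mean, without a fluorescence outlier flag or 80% toxicity; inconclusive = no clear call, values can overlap the other calls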;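 also: spot-positive cell cutoff set from DMSO-treated cells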
Insulin prom up: MIN6 insulin promoter up-regulation; MIN6 insulin promoter-GFP reporter, high-content imaging; active compounds read high; z-score at 5 µM; 190,000 tested, 0.3% active; AID 1625;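 active = z-score above 3 at 5 µM with at least 500 cells counted in the well; inconclusive = wells under 500 cells, flagged as cytotoxic or low count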
RBBP9 inhibitor: inhibitors of human serine hydrolase RBBP9; AID 1515; 220,000 tested, 0.2% active; recombinant RBBP9, FP-Rh probe fluorescence polarization; inhibition, % at 7.94 µM; O75884;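 active = inhibition above the campaign mean of all tested compounds plus 3 SD, cut at about 14% in these data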;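 also: plate controls were DMSO wells with RBBP9 for no effect and wells lacking RBBP9 protein for full effect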
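Material: RBBP9 protein. Amount: RBBP9 at 2.5 µM in dispensed solution, before mixing. Schedule: 30 min then 45 min, 25 °C. Medium: Tris buffer pH 8.0, NaCl, Pluronic. Measured by: fluorescence polarization. Measure: percent inhibition from mP, scaled between DMSO and no-protein wells. Replication: one well per compound.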
Arbovirus inh: blocks arbovirus infection | 200,000 tested, 0.37% active | inhibition, % at 10 µM | arbovirus infection cell-based antiviral screen; in the data active = inhibition above about 30%
* marks the source's active call; other numbers are inactive results; i = inactive; u = inconclusive; x = no result shown; + = active, no number.

SMILES	PKD1 inh	INS promoter inh	Autophagy mod	Insulin prom up	RBBP9 inhibitor	Arbovirus inh
O=C(CN(CC1CCCO1)S(=O)(=O)c1ccc(S(=O)(=O)NCC2CCCO2)cc1)Nc1ccccc1 (stereo not given)	-5	-31	i	-0.53	0	-10
CCOC(=O)c1nn(-c2cccc(OC)c2)c2nc(Nc3ccccc3)cc(=O)n12	-11	-38	+	0.55	-4	-8
CCOC(=O)N1CCN(C(=O)NC2CCCCC2)CC1	-6	-30	i	3.7*	-5	0
CCOC(=O)c1c(C)[nH]c(C(=O)OCC(=O)N2CC(C)OC(C)C2)c1C (stereo not given)	-8	-9	i	0.18	-11	4
COC(=O)/C=c1/s/c(=C(\C#N)C(=O)NCc2ccco2)n(-c2ccc(C)cc2)c1=O	-14	x	+	0.43	-8	-1
N=c1sccn1CC(=O)NC(=O)NC1CCCC1	-10	88*	i	x	-5	6
c1ccc(N=C(c2cccs2)N2CCOCC2)cc1	0	26	i	x	-2	-3
CC(=O)C1=C(C)NC(SCSc2ccccc2)=C(C#N)C1c1cccnc1 (stereo not given)	-3	-500	i	0.11	-4	-12
O=C(Oc1ccc(C(=S)N2CCCCC2)cc1)c1ccccc1	-9	x	i	0.86	2	-2
Cc1c(NC(=O)c2cc3c(s2)-c2ccccc2OC3)cccc1[N+](=O)[O-]	-11	28	+	0.21	-4	2
O=S(=O)(Nc1ccc(-c2nnc(SCc3ccc(Cl)cc3)o2)cc1)c1ccccc1	0	-30	i	0.36	-22	31*
Cc1onc(-c2c(Cl)cccc2Cl)c1C(=O)NCCCN1CCOCC1	0	33	i	0.37	10	0
COc1ccc2c3c(cccc13)NN=C2C	-2	79*	i	x	15*	x
O=C(O)C1CCCN1S(=O)(=O)c1ccc2[nH]c(=O)c(=O)[nH]c2c1 (stereo not given)	-3	-59	i	x	-1	5
C=CCNCCOCCOc1ccc(C)cc1[N+](=O)[O-]	-6	-58	i	-0.05	-5	0
O=C(OCc1ccc([N+](=O)[O-])cc1)C1CC(=O)N(c2ccccc2)C1 (stereo not given)	-5	79*	i	0.1	14	3
CCOc1ccc(-c2cc3nc(C4CCN(C(=O)OC(C)(C)C)CC4)c(C(=O)O)cn3n2)cc1	-6	-6	i	-0.28	-16	50*
COc1ccc(NC(=O)C(c2ccc(C)cc2)N(C)C(=O)CNC(C)=O)cc1 (stereo not given)	-4	-12	i	x	3	-5
O=C(CSCCOc1ccccc1)NCc1ccncc1	x	x	x	-0.33	-7	x
COc1ccccc1C(=O)/C=C/c1ccc(N2CCCCC2)c([N+](=O)[O-])c1	6	59	i	0.29	-6	-39
N#C/C(=C/c1ccc(N2CCCCCC2)o1)c1cccc(F)c1	-3	-1	+	x	2	1
COc1ccc(-c2csc(NC(=O)C3=NN(c4ccccc4)C(=O)CC3)n2)cc1	1	x	i	1.1	-8	31*
OC(CNCc1ccc(F)cc1)(c1ccc(F)cc1)c1ccc(F)cc1	-7	x	i	x	2	3
CCOC(=O)C(=Cc1ccc(Br)cc1)C(=O)OCC	x	x	x	-1.3	-13	x
Cc1cc(N2CCOCC2)nc2ccc(NC(=S)N3CCCCC3C)cc12 (stereo not given)	4	73*	i	x	3	-15
SMILES	PKD1 inh	INS promoter inh	Autophagy mod	Insulin prom up	RBBP9 inhibitor	Arbovirus inh
CCCN(CCC)C(=O)CSc1nc2c(sc(=S)n2-c2ccc(OCC)cc2)c(=O)[nH]1	0	-50	i	x	4	42*
c1nc(NC2CCCCCC2)c2[nH]cnc2n1	4	70*	i	0.49	-9	5
CCS(=O)(=O)CCSc1nc(C)cc(C)n1	-3	x	i	0.44	-5	-3
CCOCCCNc1nc2ccccc2[nH]1	-5	-31	i	x	-9	3
O=C(CNCc1cccs1)NC12CC3CC(CC(C3)C1)C2	6	-115	i	-0.6	11	-4
CCCCN(CCCC)Cc1ccc(C(=O)NNC(=O)Nc2ccccc2)o1	-4	-12	+	-1.4	8	2
COc1cccc(C(=O)N/N=C(/c2ccccc2)c2ccccn2)c1	6	18	+	-1.8	-1	-17
CSc1nc(-c2ccc(Cl)cc2)nn1C(=O)c1ccco1	-10	83*	i	1.2	5	-2
COc1ccc(N2CCN(Cc3nc(Cc4cccc(F)c4)no3)C(C)C2)cc1 (stereo not given)	25	x	i	0.09	-2	3
